Test results published in article PMC6248884 (European journal of medicinal chemistry, 2018).
Like-named read-outs stand apart in the source and are kept apart here. Square brackets hold non-standard residues; d marks the D form. Peptide text beside a SMILES is read from it. * marks the point of attachment. Dolaproine = CO[C@@H]([C@@H]1CCCN1)[C@@H](C)C(=O)O; Dil = CC[C@H](C)[C@H](NC)[C@@H](CC(=O)O)OC; X1 = C[C@@H](N*)[C@@H](O)c1ccccc1; NMeV = CN[C@H](C(=O)O)C(C)C

What was measured:
NCI-H460 cells = assay: Cytotoxicity assay to NCI-H460 human lung carcinoma cells; format: cell-based
[1] = biological target: ChT-L site of the proteasome; assay: Binding affinity to the ChT-L site of the proteasome; format: biochemical; conditions: read-out: IC50, ChT-L site of the proteasome; proteasome source not stated
HCT116 cells = assay: Cytotoxicity to HCT116 colon adenocarcinoma cell line; format: cell-based
[2] = biological target: human 20S proteasome ChT-L site (Homo sapiens, UniProt P20618+P28074); assay: Proteasome inhibition assay, chymotrypsin-like site, fluorogenic substrate; format: biochemical
Outline: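 Human recombinant 20S proteasome, 3 µg/mL in buffer (100 mM Tris pH 7.5, 0.5 mM EDTA, 0.03% SDS), preincubated 30 min at 37 °C with test compound or 25% DMSO vehicle. Reaction started with site-selective AMC substrate (Suc-LLVY-AMC for ChT-L) and run 30 min at 37 °C. Eleven-point 3-fold series, 1.0 µM–[…] final, in triplicate. Fluorescence read at ex 365/em 450 nm; data scaled to internal controls; IC50 from four-parameter logistic fit.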

SKBR3 cells (Her2+) = assay: Cell proliferation assay; format: cell-based
[3] = biological target: human 20S proteasome T-L site (Homo sapiens, UniProt P49720+Q99436); assay: Proteasome inhibition assay, trypsin-like site, fluorogenic substrate; format: biochemical
[4] = biological target: human 20S proteasome C-L site (Homo sapiens, UniProt P28072+Q99436); assay: Proteasome inhibition assay, caspase-like site, fluorogenic substrate; format: biochemical
MDA-MB-468 cells (Her2-) = assay: Cell proliferation assay; format: cell-based
MDA-MB-231 cells (Her2-) = assay: Cell proliferation assay; format: cell-based; conditions: read-out: MDA-MB-231 IC50, Table 5
[5] = read-out: NCI-H460 IC50, Table 1, NCI-H460 cell line
[6] = Homo sapiens, NCI-H460, read-out: NCI-H460 IC50
[7] = Homo sapiens, HCT-116, read-out: HCT116 IC50
[8] = Homo sapiens, SK-BR-3, read-out: SKBR3 IC50
[9] = Homo sapiens, MDA-MB-468, read-out: MDA-MB-468 IC50

IC50 [2] [nM] | SMILES | IC50 (NCI-H460 cells; [6]) [nM] | IC50 (HCT116 cells; [7]) [nM] | also measured
– | CC(C)CC(NC(=O)C(CCS(C)(=O)=O)NC(=O)C(NC(=O)CCCCCN)C(C)C)C(=O)C1(C)CO1 (centres unmarked) [Analogue 6] | – | – | IC50 (NCI-H460 cells; [5]): 860 nM; IC50 [1]: 539 nM
42.2 ± 5.4 | CCCCCC(=O)N[C@H](C(=O)N[C@@H](CCS(=O)(=O)CCN)C(=O)N[C@@H](CC(C)C)C(=O)[C@@]1(C)CO1)C(C)C [Analogue 7, N-((S)-1-(((S)-4-((2-aminoethyl)sulfonyl)-1-(((S)-4-methyl-1-((R)-2-methyloxiran-2-yl)-1oxopentan-2-yl)amino)-1-oxobutan-2-yl)amino)-3-methyl-1-oxobutan-2-yl)hexanamide] | 34 | 624 | –
14.2 ± 2.4 | CCCCCC(=O)N[C@H](C(=O)N[C@@H](CCS(=O)(=O)CCNC(=O)OC(C)(C)C)C(=O)N[C@@H](CC(C)C)C(=O)[C@@]1(C)CO1)C(C)C [Analogue 7-Boc, tert-Butyl (2-(((S)-3-((S)-2-hexanamido-3-methylbutanamido)-4-(((S)-4-methyl-1-((R)-2methyloxiran-2-yl)-1-oxopentan-2-yl)amino)-4-oxobutyl)sulfonyl)ethyl)carbamate] | 2.1 ± 0.16 | 4.8 ± 0.27 | –
– | CC(C)C[C@H](NC(=O)[C@H](CCS(=O)(=O)CCN)NC(=O)[C@H](Cc1ccccc1)NC(=O)Cc1ccccc1)C(=O)[C@@]1(C)CO1 [Analogue 8, (S)-4-((2-Aminoethyl)sulfonyl)-N-((S)-4-methyl-1-((R)-2-methyloxiran-2-yl)-1-oxopentan-2yl)-2-((S)-3-phenyl-2-(2-phenylacetamido)propanamido)butanamide] | 34.2 | 165 | –
– | CC(C)C[C@H](NC(=O)[C@H](CCS(=O)(=O)CCNC(=O)OC(C)(C)C)NC(=O)[C@H](Cc1ccccc1)NC(=O)Cc1ccccc1)C(=O)[C@@]1(C)CO1 [Analogue 8-Boc, tert-Butyl (2-(((S)-4-(((S)-4-methyl-1-((R)-2-methyloxiran-2-yl)-1-oxopentan-2-yl)amino)-4oxo-3-((S)-3-phenyl-2-(2-phenylacetamido)propanamido)butyl)sulfonyl)ethyl)carbamate] | 8.5 ± 1.2 | 4.8 ± 0.35 | –
– | CCCCCC(=O)N[C@H](C(=O)N[C@@H](CCS(=O)(=O)CCN)C(=O)N[C@@H](Cc1ccccc1)C(=O)[C@@]1(C)CO1)C(C)C [Analogue 9, N-((S)-1-(((S)-4-((2-Aminoethyl)sulfonyl)-1-(((S)-1-((R)-2-methyloxiran-2-yl)-1-oxo-3phenylpropan-2-yl)amino)-1-oxobutan-2-yl)amino)-3-methyl-1-oxobutan-2-yl)hexanamide] | 33.4 | 882 | –
– | CCCCCC(=O)N[C@H](C(=O)N[C@@H](CCS(=O)(=O)CCNC(=O)OC(C)(C)C)C(=O)N[C@@H](Cc1ccccc1)C(=O)[C@@]1(C)CO1)C(C)C [Analogue 9-Boc, tert-Butyl (2-(((S)-3-((S)-2-hexanamido-3-methylbutanamido)-4-(((S)-1-((R)-2methyloxiran-2-yl)-1-oxo-3-phenylpropan-2-yl)amino)-4oxobutyl)sulfonyl)ethyl)carbamate] | 2.6 ± 0.12 | 1.3 ± 0.2 | –
– | C[C@]1(C(=O)[C@H](Cc2ccccc2)NC(=O)[C@H](CCS(=O)(=O)CCN)NC(=O)[C@H](Cc2ccccc2)NC(=O)Cc2ccccc2)CO1 [Analogue 10, (S)-4-((2-Aminoethyl)sulfonyl)-N-((S)-1-((R)-2-methyloxiran-2-yl)-1-oxo-3-phenylpropan-2yl)-2-((S)-3-phenyl-2-(2-phenylacetamido)propanamido)butanamide] | 304 | 698 | –
– | CC(C)(C)OC(=O)NCCS(=O)(=O)CC[C@H](NC(=O)[C@H](Cc1ccccc1)NC(=O)Cc1ccccc1)C(=O)N[C@@H](Cc1ccccc1)C(=O)[C@@]1(C)CO1 [Analogue 10-Boc, tert-Butyl (2-(((S)-4-(((S)-1-((R)-2-methyloxiran-2-yl)-1-oxo-3-phenylpropan-2-yl)amino)-4oxo-3-((S)-3-phenyl-2-(2-phenylacetamido)propanamido)butyl)sulfonyl)ethyl)carbamate] | 21 ± 1.3 | 10.9 ± 0.98 | –
1.5 ± 0.2 | CCCCCC(=O)N[C@H](C(=O)N[C@@H](CCS(=O)(=O)c1ccc(N)cc1)C(=O)N[C@@H](CC(C)C)C(=O)[C@@]1(C)CO1)C(C)C [Analogue 13, N-((S)-1-(((S)-4-((4-Aminophenyl)sulfonyl)-1-(((S)-4-methyl-1-((R)-2-methyloxiran-2-yl)-1oxopentan-2-yl)amino)-1-oxobutan-2-yl)amino)-3-methyl-1-oxobutan-2-yl)hexanamide] | 1.8 ± 0.1 | 2.6 ± 0.2 | IC50 (SKBR3 cells (Her2+); [8]): 0.43 nM; IC50 [3]: 14 nM; IC50 [4]: 540 nM
– | CCCCCC(=O)N[C@H](C(=O)N[C@@H](CCS(=O)(=O)c1ccc(NC(=O)OC(C)(C)C)cc1)C(=O)N[C@@H](CC(C)C)C(=O)[C@@]1(C)CO1)C(C)C [Analogue 13-Boc, tert-Butyl (4-(((S)-3-((S)-2-hexanamido-3-methylbutanamido)-4-(((S)-4-methyl-1-((R)-2methyloxiran-2-yl)-1-oxopentan-2-yl)amino)-4-oxobutyl)sulfonyl)phenyl)carbamate] | – | 4.9 ± 0.1 | –
1.9 ± 0.1 | CCCCCC(=O)N[C@H](C(=O)N[C@@H](CCC(=O)N[C@@H](CC(C)C)C(=O)[C@@]1(C)CO1)C(=O)N[C@@H](CC(C)C)C(=O)[C@@]1(C)CO1)C(C)C [Analogue 14, (S)-2-((S)-2-Hexanamido-3-methylbutanamido)-N1,N5-bis((S)-4-methyl-1-((R)-2methyloxiran-2-yl)-1-oxopentan-2-yl)pentanediamide] | 5.4 ± 1 | 0.2 ± 0.1 | IC50 [3]: 98 nM; IC50 [4]: 150 nM
5.6 | CCCCCC(=O)N[C@@H](Cc1ccc(N)cc1)C(=O)N[C@@H](CCC(=O)N[C@@H](CC(C)C)C(=O)[C@@]1(C)CO1)C(=O)N[C@@H](CC(C)C)C(=O)[C@@]1(C)CO1 [Analogue 15, (S)-2-((S)-3-(4-Aminophenyl)-2-hexanamidopropanamido)-N1,N5-bis((S)-4-methyl-1-((R)2-methyloxiran-2-yl)-1-oxopentan-2-yl)pentanediamide] | 29.8 | 53 | IC50 (MDA-MB-468 cells (Her2-); [9]): 30 nM; IC50 (SKBR3 cells (Her2+); [8]): 21 nM; IC50 [3]: 315 nM; IC50 [4]: > 1000 nM
90 ± 13 | CC(C)C[C@H](NC(=O)CC[C@H](NC(=O)[C@@H](NC(=O)Cc1ccc(N)cc1)C(C)C)C(=O)N[C@@H](CC(C)C)C(=O)[C@@]1(C)CO1)C(=O)[C@@]1(C)CO1 [Analogue 16, (S)-2-((S)-2-(2-(4-Aminophenyl)acetamido)-3-methylbutanamido)-N1,N5-bis((S)-4-methyl1-((R)-2-methyloxiran-2-yl)-1-oxopentan-2-yl)pentanediamide] | 25.3 | 45 | IC50 (MDA-MB-468 cells (Her2-); [9]): 33 nM; IC50 (SKBR3 cells (Her2+); [8]): 25 nM; IC50 [3]: 71.5 nM; IC50 [4]: > 1000 nM
> 1000 | CCCCCC(=O)N[C@H](C(=O)N[C@@H](CCC(=O)N[C@@H](CC(C)C)C(=O)[C@@]1(C)CO1)C(=O)NC(CCS(=O)(=O)c1ccc(N)cc1)C(=O)OC)C(C)C (stereo partly drawn) [Analogue 17, Methyl 4-((4-aminophenyl)sulfonyl)-2-((S)-2-((S)-2-hexanamido-3-methylbutanamido)-5(((S)-4-methyl-1-((R)-2-methyloxiran-2-yl)-1-oxopentan-2-yl)amino)-5oxopentanamido)butanoate] | > 10000 | 5540 | IC50 (MDA-MB-468 cells (Her2-); [9]): 1740 nM; IC50 (SKBR3 cells (Her2+); [8]): 2430 nM; IC50 [3]: > 1000 nM; IC50 [4]: > 1000 nM
– | CCCCCC(=O)NC(C(=O)NC(CCSC)C(=O)NC(CC(C)C)C(=O)C1(C)CO1)C(C)C (centres unmarked) [Analogue 21] | – | – | IC50 (NCI-H460 cells; read-out: NCI-H460 IC50, Table 2, NCI-H460 cell line): 27 ± 2.6 nM; IC50 (HCT116 cells; read-out: HCT116 IC50, Table 2, HCT116 cell line): 22 nM
– | CC[C@H](C)[C@@H]([C@@H](CC(=O)N1CCC[C@H]1[C@H](OC)[C@@H](C)C(=O)N[C@H](C)[C@@H](O)c1ccccc1)OC)N(C)C(=O)[C@@H](NC(=O)[C@@H](NC)C(C)C)C(C)C [MMAE, monomethyl auristatin E, reference compound] (H-[NMeV]V[Dil][Dolaproine]-X1) | – | – | IC50 (MDA-MB-468 cells (Her2-); read-out: MDA-MB-468 IC50, Table 5, Her2- cell): 0.17 nM; IC50 (SKBR3 cells (Her2+); read-out: SKBR3 IC50, Table 5, Her2+ cell): 0.072 nM; IC50 (MDA-MB-231 cells (Her2-)): 5 pM
– | CCCCCC(=O)N[C@H](C(=O)N[C@@H](CCS(C)(=O)=O)C(=O)N[C@@H](CC(C)C)C(=O)[C@@]1(C)CO1)C(C)C [carmaphycin B, reference compound] | – | – | IC50 (NCI-H460 cells; [5]): 6 nM
